Measured values from ChEMBL document CHEMBL1140591, “Syntheses of novel myxopyronin B analogs as potential inhibitors of bacterial RNA polymerase” (Bioorg Med Chem Lett, 2007).
Converted amounts (≈) assume the structure as drawn.

Experiments:
[1] = Inhibition of Escherichia coli DNA-dependent RNA polymerase by nucleotide coupled NADPH/pyrophosphate release assay
How it was run: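 In the pyrophosphate-release coupled assay, NADPH was monitored by fluorescence (emission ~440 nm) instead of absorbance at 340 nm. Some compounds were also tested by incorporation of radiolabeled nucleotide into RNA.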

Escherichia coli [2] = experiment: Antibacterial activity against Escherichia coli; type: functional
How it was run: (§1)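 MIC determined by growth inhibition testing; the same test was also run against S. aureus.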

Staphylococcus aureus = experiment: Antibacterial activity against Staphylococcus aureus; type: functional
CEM-SS = experiment: Cytotoxicity against human CEM-SS cells upto 40 uM after 3 days; type: cell-based; details: 72 h
How it was run: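 CEM-SS T lymphocytes were incubated with compound for 3 days and then treated with XTT. The signal was read […] at 450 nm/650 nm, and CC50 was determined from the readings.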

Escherichia coli [3] = experiment: Inhibition of Escherichia coli DNA-dependent RNA polymerase at 10 uM by nucleotide coupled NADPH/pyrophosphate release assay
Escherichia coli [4] = experiment: Antibacterial activity against Escherichia coli Tol C mutant; type: functional; how it was run: as §1

| SMILES | IC50 [1] [µM] | MIC (Escherichia coli [2]) [µg/mL] | MIC (Staphylococcus aureus) [µg/mL] | Activity (CEM-SS) | inhibition (Escherichia coli [3]) [%] | MIC (Escherichia coli [4]) [µg/mL] |
| --- | --- | --- | --- | --- | --- | --- |
| CCCC/C(C)=C/C=C(\C)C(=O)c1c(O)cc(CCC/C=C/NC(=O)OC)n(C)c1=O | 15 | > 64 | > 64 | Non-toxic |  |  |
| CCCCCC(=O)c1c(O)cc(CCC/C=C/NC(=O)OC)oc1=O |  | > 64 | > 64 | Non-toxic | < 20 |  |
| COC(=O)N/C=C/CCC(C)c1cc(O)c(C(=O)NC/C=C(\C)CCC=C(C)C)c(=O)o1 (stereo not drawn) |  | > 64 | > 64 | Non-toxic | < 20 | 16 (≈ 35.8 µM) |
| CCCCCCCCC(=O)c1c(O)cc(CCC/C=C/NC(=O)OC)oc1=O |  | > 64 | > 64 | Non-toxic | < 20 |  |
| CCCC/C(C)=C/C=C(\C)C(=O)c1c(O)cc([C@H](C)CC/C=C/NC(=O)OC)oc1=O [MYXOPYRONIN B] | 0.92 | > 64 | 1 (≈ 2.32 µM) | Non-toxic |  | 2 (≈ 4.63 µM) |
| CCCC/C(C)=C/C=C(\C)C(=O)c1c(O)cc(C(C)CC/C=C/NC(=O)OC)n(C)c1=O (stereo not drawn) | 20.5 | > 64 | > 64 | Non-toxic |  |  |
| CCCC/C(C)=C/C=C(\C)C(=O)c1c(O)cc(CCC/C=C/NC(=O)OC)oc1=O [DESMETHYL MYXOPYRONIN B] | 0.34 | > 64 | 4 (≈ 9.58 µM) | Non-toxic |  | 1 (≈ 2.4 µM) |
| CCCC/C(C)=C/C=C(\C)C(=O)c1ccc(C(C)CC/C=C/NC(=O)OC)cc1O (stereo not drawn) |  | > 64 | > 64 | Non-toxic | 38 |  |
| COC(=O)N/C=C/CCCc1cc(O)c(C(=O)/C=C/c2ccc3[nH]ccc3c2)c(=O)o1 |  | > 64 | > 64 | Non-toxic | < 20 |  |
| COC(=O)N/C=C/CCCc1cc(O)c(C(=O)/C(C)=C\c2ccco2)c(=O)o1 |  | > 64 | > 64 | Non-toxic | < 20 |  |
